RAM network inh: inhibitors of the yeast RAM network, primary screen, dse1pr::URA3 reporter, 5-FOA selection. 190,000 tested, 1.8% active. S. cerevisiae dse1pr::URA3 reporter, 5-FOA growth OD615, 2 d; analog-sensitive cbk1-as2 kinase mutant strain. AID 868, 2007. inhibition, % at 50 µM;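 active = inhibition above a set limit, 3 SD over mean compound inhibition, cut at about 8.4% in these data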;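 also: 0% = DMSO-only wells with no growth and 100% = 10 µM 1-NA-PP1 full growth; inhibition rescues growth on 5-FOA so higher OD means more RAM inhibition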
ABCG2 inh: ABCG2 efflux pump inhibitors, primary screen, multiplex with ABCB1, IgMXP3 cells, flow cytometry; Broad substrate specificity ATP-binding cassette transporter ABCG2 (Homo sapiens), Q9UNQ0; JC-1 efflux; inhibition, % at 6.6 µM; 190,000 tested, 0.1% active; AID 1325, 2008;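 active = inhibition above 80%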;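 also: 0% = DMSO and 100% = nicardipine control wells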
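System: two drug-resistant human cell lines, ABCG2 and ABCB1; controls: nicardipine high and DMSO low controls; times: 10 min exposure at 25 °C with rotation, no wash; detection: flow cytometry of retained JC-1 fluorescence; read-out basis: percent efflux inhibition, scaled nicardipine 100% to DMSO 0%; doses: one concentration, 6.6 µM final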
L major viab: Leishmania major promastigote growth inhibition, primary screen. Leishmania major promastigotes, resazurin fluorescence viability. inhibition, % at 10 µM. 200,000 tested, 9% active. AID 1063, 2008; in the data active = inhibition above about 50%;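 also: promastigotes grown with compound for 44 hours at 28 °C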
ABCB1 block: ABCB1 efflux pump inhibitors, primary screen, cell-based, multiplex, flow cytometry, ABCG2 counter-screen; inhibition, % at 6.6 µM; CCRF-Adr cells, JC-1 efflux; 190,000 tested, 0.067% active; in the data active = inhibition above about 40%;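 also: 0% = vehicle and 100% = reference inhibitor; higher value means more JC-1 retained so stronger ABCB1 efflux block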
WT yeast gro inh: growth inhibition of WT strain, primary screen, mitochondrial fusion inhibitor project, WT and mutant strains, chemical genetic; mitochondrial fusion phenotypic screen; inhibition, % at 10 µM; 190,000 tested, 2.1% active; in the data active = inhibition above about 58%; tested in S. cerevisiae
RAM 5-FOA: 5-FOA growth of efflux-deficient control yeast, dose response, counter-screen for RAM network inhibitor project, S. cerevisiae, OD615; shares compounds with RAM network inh; S. cerevisiae efflux-deficient reporter strain, 5-FOA growth OD615, 2 days; max inhibition, %; 1,200 tested, under 10 active; AID 1305, 2008; call rule not given here;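 also: plate controls were vehicle for no effect and reference inhibitor for full effect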
* = called active by the depositor; . = no result shown. Rows were chosen to be rich in hits. Some 12% of all compounds tested hit in one or more screens of this group.

SMILES	RAM network inh	ABCG2 inh	L major viab	ABCB1 block	WT yeast gro inh	RAM 5-FOA
CCOc1ccc(C(=O)CCN2CCCCC2)cc1	-1	22	10	3	-3	.
CCC(=O)NC(=S)Nc1ccc(Cl)cn1	-2	4	9	0	13	.
Cc1ccc2c3c1C1(C(=O)N3C(C)(C)CC2C)C(C#N)=C(N)Oc2cc(O)ccc21 (stereo not drawn)	4	6	49	-1	1	.
O=C(COC(=O)COc1cccc(Br)c1)Nc1c(Cl)cccc1Cl	3	-1	-7	0	-6	.
C=CCN1C(c2ccc(OCC)cc2)=CS/C1=C(\C#N)c1nnc2n1CCCCC2	0	13	6	3	10	.
CC(=O)NCCNC(=O)C1CCCCN1S(=O)(=O)c1ccccc1 (stereo not drawn)	2	1	4	0	2	.
Cc1ccccc1NC(=O)CCCSc1nc2ccccc2s1	18*	4	2	0	49	2
O=C(/C=C/c1cccc([N+](=O)[O-])c1)NCCSCc1ccccc1Cl	12*	8	-3	1	39	2
O=C(COC(=O)c1cc(Cl)ccc1[N+](=O)[O-])NCc1ccc(Cl)cc1Cl	13*	45	62*	3	61*	1
S=C(NCCC(c1ccccc1)c1ccccc1)Nc1ccccc1Cl	15*	2	14	0	2	3
Cc1ccc(NC(=O)CC(C(=O)O)c2ccccc2)cc1 (stereo not drawn)	-1	0	42	1	-15	.
Cc1ccc(S(=O)(=O)N2CCOCC2)cc1NC(=O)CSc1nccn1C	1	6	-3	1	-11	.
Cc1oc(-c2cc(Cl)cc(Cl)c2)cc1C(=O)NCCc1ccccc1	13*	0	-6	0	52	3
Cc1ccc(NC(=O)COC(=O)COc2ccc(Cl)cc2C)c([N+](=O)[O-])c1	12*	30	-6	6	-33	1
O=C(/C=C/c1ccc2c(c1)OCCCO2)c1ccc2ccccc2c1O	12*	13	-2	1	-3	6
O=C(/C=C/c1ccc2c(c1)OCO2)NCCSCc1ccc(Cl)cc1Cl	12*	1	-7	0	46	3
CC(=O)/C(=N/Nc1ccccc1)Sc1nnc(C(O)c2ccccc2)n1-c1ccccc1 (stereo not drawn)	1	-7	4	0	-18	.
Cc1cc(C)n(CC(O)CN(c2ccccc2)S(=O)(=O)c2ccccc2)n1 (stereo not drawn)	3	3	0	1	-8	.
Cc1[nH]c2ccccc2c1/C=N/Nc1ccc([N+](=O)[O-])cc1S(=O)(=O)Nc1ccc(Cl)cc1	14*	9	95*	12	50	4
CCCCCCNC(=O)c1c(N)n(/N=C/c2ccco2)c2nc3ccccc3nc12	.	.	-5	.	.	.
O=S(=O)(Nc1cccc(-c2cn3ccsc3n2)c1)c1ccc(F)cc1	0	3	34	0	-4	.
CC(C)(CNC(=S)NCCc1ccccc1)CNC(=S)NCCc1ccccc1	15*	7	95*	0	30	7
Cc1nn(-c2ccc(Cl)cc2)c(=O)c2ccccc12	0	14	-3	1	8	.
O=C(CSc1nnc(-c2ccccc2Br)o1)N1CCc2ccccc2C1	17*	2	-7	0	7	2
CCCCOn1c(C)c(C(=O)OCC)c2c3no[n+]([O-])c3ccc21	12*	45	6	4	1	1
COc1ccccc1N(C)S(=O)(=O)c1ccc(C(=O)OCC(=O)NCCC2=CCCCC2)cc1	15*	15	34	3	8	2
CCCCCOc1ccc(C(=O)OCC(=O)Nc2cc(C)c(C)cc2[N+](=O)[O-])cc1	12*	4	-2	1	-6	6

Screening results as filed in PubChem.
